Laboratory results reported in PubChem BioAssay AID485348 (The Scripps Research Institute Molecular Screening Center, 2010).
Active and inactive are the calls of the source.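 Rule for the calls: active = inhibition above 25%, the campaign hit cutoff; inactive = the rest.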

Biological target: Nuclear receptor subfamily 5 group A member 2 (Homo sapiens) (UniProt O00482)
Test: LRH-1 reporter luminescence decrease – cell-based, 3X%INH, LRH-1 inverse agonist project (AID 485348)
Conditions: HEK293T LRH-1 Cyp19-luciferase reporter, 20 h, at 5 µM, stronger effect = higher value
Summary of the method: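 Assay system – HEK293T with full-length LRH-1 plus Cyp19 luciferase reporter · Times – 20 h compound exposure after 4 h rest · Measured by – luminescence · Benchmarks – DMSO vehicle wells · Repeats – triplicate wells per compound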

Sequence of Nuclear receptor subfamily 5 group A member 2 (Homo sapiens) (O00482 whole entry, looked up): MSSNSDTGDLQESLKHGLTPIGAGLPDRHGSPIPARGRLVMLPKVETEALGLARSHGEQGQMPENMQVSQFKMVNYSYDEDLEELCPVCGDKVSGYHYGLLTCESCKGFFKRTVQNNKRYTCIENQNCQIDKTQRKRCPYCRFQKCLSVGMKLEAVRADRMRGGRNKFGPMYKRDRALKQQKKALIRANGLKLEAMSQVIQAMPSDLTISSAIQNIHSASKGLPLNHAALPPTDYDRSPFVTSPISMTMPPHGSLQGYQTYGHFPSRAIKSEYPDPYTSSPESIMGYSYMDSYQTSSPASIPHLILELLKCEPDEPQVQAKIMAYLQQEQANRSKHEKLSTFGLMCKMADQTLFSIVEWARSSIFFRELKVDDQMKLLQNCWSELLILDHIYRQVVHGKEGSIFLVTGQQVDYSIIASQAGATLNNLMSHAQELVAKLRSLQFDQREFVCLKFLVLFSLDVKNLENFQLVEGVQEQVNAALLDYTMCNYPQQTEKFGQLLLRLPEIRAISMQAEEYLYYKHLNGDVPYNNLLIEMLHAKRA

Structure (SMILES)	inhibition
O=c1cc(N2CCN(c3ccc(F)cc3F)CC2)[nH]c(=O)n1C1CCCCC1	3.3% (inactive)
O=c1cc(N2CCN(c3cc(C(F)(F)F)ccn3)CC2)[nH]c(=O)n1C1CCCCC1	20.3% (inactive)
O=c1cc(N2CCN(c3ccc(C(F)(F)F)cc3)CC2)[nH]c(=O)n1C1CCCCC1	0% (inactive)
O=c1cc(N2CCN(c3nccc4occc34)CC2)[nH]c(=O)n1C1CCCCC1	2.7% (inactive)
Cc1ccc(Cl)cc1N1CCN(c2cc(=O)n(C3CCCCC3)c(=O)[nH]2)CC1	16.3% (inactive)
O=C(c1ccccc1)N1CCN(c2cc(=O)n(C3CCCCC3)c(=O)[nH]2)CC1	0.3% (inactive)
CCn1c(=O)cc(N2CCN(Cc3ccccc3)CC2)[nH]c1=O	9.7% (inactive)
O=c1cc(N2CCN(c3cccc(C(F)(F)F)c3)CC2)[nH]c(=O)n1-c1ccccc1	17.7% (inactive)
O=c1cc(N2CCN(c3nc(-c4ccccc4)ns3)CC2)[nH]c(=O)n1C1CCCCC1	42%
O=c1cc(N2CCN(c3ccc(F)cc3)CC2)[nH]c(=O)n1C1CCCCC1	1.3% (inactive)
O=c1cc(N2CCN(c3ccccc3C(F)(F)F)CC2)[nH]c(=O)n1C1CCCCC1	16% (inactive)
O=c1cc(N2CCN(c3cccc(C(F)(F)F)n3)CC2)[nH]c(=O)n1C1CCCCC1	3.3% (inactive)
CCN1CCN(c2cc(=O)n(C3CCCCC3)c(=O)[nH]2)CC1	5.3% (inactive)
O=c1cc(N2CCCCC2)[nH]c(=O)n1C1CCCCC1	20.3% (inactive)
Cn1c(=O)cc(N2CCN(c3ccc(F)cc3)CC2)[nH]c1=O	14% (inactive)
Cc1ccc(C)n1CCN1CCN(c2cc(=O)n(C3CCCCC3)c(=O)[nH]2)CC1	32.3%
O=c1cc(N2CCN(C(c3ccccc3)c3ccccc3)CC2)[nH]c(=O)n1C1CCCCC1	4% (inactive)
O=c1cc(N2CCN(c3ncccc3C(F)(F)F)CC2)[nH]c(=O)n1C1CCCCC1	11.3% (inactive)
O=c1cc(N2CCN(Cc3ccc(Cl)cc3)CC2)[nH]c(=O)n1C1CCCCC1	30.3%
C=CCN1CCN(c2cc(=O)n(C3CCCCC3)c(=O)[nH]2)CC1	-30% (inactive)

Structure (SMILES)	inhibition
CC(C)Cn1c(=O)cc(N2CCN(c3cccc(C(F)(F)F)c3)CC2)[nH]c1=O	33.3%
O=c1cc(N2CCN(c3cccc(Cl)c3)CC2)[nH]c(=O)[nH]1	0% (inactive)
O=c1cc(N2CCN(c3cccc(Cl)n3)CC2)[nH]c(=O)n1C1CCCCC1	45%
O=c1cc(N2CCN(CCN3CCOCC3)CC2)[nH]c(=O)n1C1CCCCC1	13.3% (inactive)
O=c1cc(N2CCN(c3cccc(C(F)(F)F)c3)CC2)[nH]c(=O)n1C1CCCCC1	45.7%
O=c1cc(N2CCN(c3cc(Cl)cc(Cl)c3)CC2)[nH]c(=O)n1C1CCCCC1	20% (inactive)
O=c1cc(N2CCN(c3ccnc4cc(Cl)ccc34)CC2)[nH]c(=O)n1C1CCCCC1	34.7%
CCOC(=O)N1CCN(c2cc(=O)n(C3CCCCC3)c(=O)[nH]2)CC1	16% (inactive)
O=c1cc(N2CCN(c3ccccn3)CC2)[nH]c(=O)n1C1CCCCC1	36%
O=c1cc(N2CCN(c3cccc(Cl)c3)CC2)[nH]c(=O)n1C1CCCCC1	52.3%
O=c1cc(N2CCN(c3ccccc3Cl)CC2)[nH]c(=O)n1C1CCCCC1	16% (inactive)
O=c1cc(N2CCN(c3cccc(Br)c3)CC2)[nH]c(=O)n1C1CCCCC1	17% (inactive)
COc1ccc(N2CCN(c3cc(=O)n(C4CCCCC4)c(=O)[nH]3)CC2)cc1	1.7% (inactive)
O=C(c1ccco1)N1CCN(c2cc(=O)n(C3CCCCC3)c(=O)[nH]2)CC1	11% (inactive)
O=c1cc(N2CCN(c3cccc(C(F)(F)F)c3)CC2)[nH]c(=O)n1Cc1ccccc1	3% (inactive)
O=c1cc(N2CCN(Cc3ccc4c(c3)OCO4)CC2)[nH]c(=O)n1C1CCCCC1	16.7% (inactive)
C=CCn1c(=O)cc(N2CCN(c3cccc(C(F)(F)F)c3)CC2)[nH]c1=O	36.7%
CCn1c(=O)cc(N2CCN(c3cccc(C(F)(F)F)c3)CC2)[nH]c1=O	39.3%
CCn1c(=O)cc(N2CCN(C(=O)c3ccco3)CC2)[nH]c1=O	3.3% (inactive)
CCn1c(=O)cc(N2CCN(c3cccc(Cl)c3)CC2)[nH]c1=O	45%

Structure (SMILES)	inhibition
O=c1cc(N2CCN(c3ccccc3)CC2)[nH]c(=O)n1C1CCCCC1	32%
CCn1c(=O)cc(N2CCN(c3ccccc3)CC2)[nH]c1=O	3.7% (inactive)
C=CCn1c(N2CCN(c3cccc(C(F)(F)F)c3)CC2)cc(=O)n(C2CCCCC2)c1=O	29.7%
N#CCn1c(N2CCN(c3cccc(C(F)(F)F)c3)CC2)cc(=O)n(C2CCCCC2)c1=O	2% (inactive)
O=c1cc(N2CCOCC2)[nH]c(=O)n1C1CCCCC1	5.3% (inactive)
O=c1cc(N2CCN(c3ccccc3)CC2)[nH]c(=O)n1Cc1ccc(F)cc1	22.7% (inactive)
O=c1cc(N2CCc3ccccc32)[nH]c(=O)n1C1CCCCC1	14.3% (inactive)
Cc1cc(C)cc(N2CCN(c3cc(=O)n(C4CCCCC4)c(=O)[nH]3)CC2)c1	38.3%
O=c1cc(N2CCC(Cc3ccccc3)CC2)[nH]c(=O)n1C1CCCCC1	2.3% (inactive)
CC1CCN(c2cc(=O)n(C3CCCCC3)c(=O)[nH]2)CC1	10% (inactive)
COC(=O)C1CCN(c2cc(=O)n(C3CCCCC3)c(=O)[nH]2)CC1	18% (inactive)
CCn1c(=O)cc(N2CCN(c3ccc(F)cc3)CC2)[nH]c1=O	2.3% (inactive)
O=c1cc(N2CCN(c3ncccc3Cl)CC2)[nH]c(=O)n1C1CCCCC1	17.7% (inactive)
O=c1cc(N2CCN(c3cccc(F)c3)CC2)[nH]c(=O)n1C1CCCCC1	36.7%
O=c1cc(N2CCCC2)[nH]c(=O)n1C1CCCCC1	8.7% (inactive)
O=c1cc(N2CCN(c3cccc(C(F)(F)F)c3)CC2)n(Cc2ccccc2)c(=O)n1C1CCCCC1	21.3% (inactive)
O=c1cc(N2CCN(C3CCCCC3)CC2)[nH]c(=O)n1C1CCCCC1	35.3%
O=c1cc(N2CCN(c3cccc(Cl)c3Cl)CC2)[nH]c(=O)n1C1CCCCC1	42%
CC1CCN(c2cc(=O)n(Cc3ccc(F)cc3)c(=O)[nH]2)CC1	5.7% (inactive)
Cn1c(=O)cc(N2CCN(c3cccc(Cl)c3)CC2)[nH]c1=O	40.7%
